Apaf1 inhib = blocks human Apaf-1 apoptosome activity | O14727 | reconstituted apoptosome caspase-3 activity, DEVD-Rh110 fluorescence | inhibition, % at 20 µM | actives 0.71% (n = 330,000) | AID 489030; active = inhibition of at least 40% at 20 µM;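 also: plate controls were DMSO wells for no effect and DEVD-CHO caspase inhibitor wells for full effect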
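Material: reconstituted apoptosome with Apaf-1, cytochrome c, caspase-9, procaspase-3, dATP / Buffer or medium: pH 7.5 Hepes buffer with CHAPS, BSA, DTT / Also added: cytochrome c with DEVD-Rh110 / Schedule: compound with Apaf-1, dATP, procaspase-3 30 min, then 50 min reaction, room temperature / Technique: rhodamine 110 fluorescence at Ex 480/Em 540 nm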
SIAE primary = human SIAE inhibition, primary screen; SIAE FP-Rh probe binding, fluorescence polarization; actives 0.69% (n = 370,000); inhibition, % at 9.66 µM; Q9HAT2;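 active = inhibition above a cutoff: mean of compounds within the control limits plus 3 SD of those, cut at about 17% in these data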;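 also: 0% = plate median of compound wells and 100% = probe without SIAE protein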
Target sequence (Q9HAT2 whole entry, looked up): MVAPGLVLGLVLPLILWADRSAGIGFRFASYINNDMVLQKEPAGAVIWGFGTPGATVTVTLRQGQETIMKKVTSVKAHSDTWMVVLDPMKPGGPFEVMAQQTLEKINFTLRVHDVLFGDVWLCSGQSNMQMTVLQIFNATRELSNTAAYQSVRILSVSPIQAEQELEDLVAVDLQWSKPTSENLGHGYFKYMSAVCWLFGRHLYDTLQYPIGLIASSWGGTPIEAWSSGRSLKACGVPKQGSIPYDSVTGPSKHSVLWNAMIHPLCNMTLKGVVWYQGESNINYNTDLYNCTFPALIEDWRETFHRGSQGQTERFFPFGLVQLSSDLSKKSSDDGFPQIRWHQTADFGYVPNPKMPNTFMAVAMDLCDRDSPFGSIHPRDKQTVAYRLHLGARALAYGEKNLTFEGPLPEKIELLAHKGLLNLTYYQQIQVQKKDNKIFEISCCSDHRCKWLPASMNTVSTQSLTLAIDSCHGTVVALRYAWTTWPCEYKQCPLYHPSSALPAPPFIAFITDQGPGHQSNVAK
TCR-CD3 inh = inhibitors of human TCR-CD3 interaction. TAMRA-labeled TCR probe fluorescence, biochemical. inhibition, % at 9.4 µM. actives 0.37% (n = 360,000);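 also: recombinant mutant TCR 2C K166C tagged with TAMRA read by polarization; 0% = receptor in buffer alone and 100% = receptor with positive control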
PAD4 inh = inhibitors of human PAD4; inhibition, % at 6.36 µM; recombinant PAD4, RCA probe fluorescence polarization; actives 0.41% (n = 330,000); Q9UM07;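 active = percent inhibition above a cutoff equal to the mean of all tested compounds plus 3 SD, cut at about 15% in these data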;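 also: 0% = PAD4 with RCA probe and DMSO and 100% = probe without PAD4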
GSTO1 counter = counter-screen for RBBP9 inhibitors: inhibitors of human GSTO1; P78417; recombinant GSTO1, activity-based probe fluorescence polarization; inhibition, % at 5.96 µM; actives 1.1% (n = 300,000); AID 1974;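 active = inhibition above the campaign mean inhibition plus 3 SD, cut at about 35% in these data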;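 also: 0% = GSTO1-1 with DMSO and 100% = wells lacking GSTO1-1 enzyme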
TDP2 inh = blocks human TDP2 phosphodiesterase activity | AID 720702 | recombinant TDP2, T5PNP hydrolysis, p-nitrophenol absorbance 415 nm | inhibition, % at 12.8 µM | actives 0.34% (n = 370,000);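 active = inhibition above the mean of all tested compounds plus 3 SD, set per campaign, cut at about 25% in these data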;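 also: 0% = DMSO with enzyme and 100% = buffer with substrate but no TDP2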
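Incubation: 2 h at 37 °C; Test system: recombinant human TDP2; Quantity: enzyme 120 nM; Read-out basis: percent inhibition; Medium: 50 mM Tris-HCl pH 7.5 with Mg2+, KCl, DTT, BSA; Repeats: single replicate; Compound: 12.8 µM single point, 1% DMSO; Signal: epi absorbance; Reagent: 5 mM T5PNP chromogenic substrate; Benchmarks: no-enzyme high, DMSO-plus-enzyme low.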
BSA probe FL = BSA probe counter-screen for TCR-CD3 inhibitors. shares compounds with TCR-CD3 inh. inhibition, % at 9.4 µM. AID 652035. actives 10% (n = 1,200). TAMRA-labeled BSA probe fluorescence counterscreen; in the data active = inhibition above about 23%;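 also: 0% = buffer low control and 100% = reference high control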
TCR-CD3 inh conf = confirmation of human TCR-CD3 interaction inhibitors. TAMRA-labeled TCR probe fluorescence binding assay. inhibition, % at 9.4 µM. shares compounds with TCR-CD3 inh. actives 48% (n = 1,200)
An asterisk follows results filed as active; x = not tested or not shown. Shown are actives, neighbours in structure and some others; about 2.4% of the full set was active somewhere. Rule as the data show it, unless noted: active = inhibition above about 19%; inactive = the rest.

SMILES	Apaf1 inhib	SIAE primary	TCR-CD3 inh	PAD4 inh	GSTO1 counter	TDP2 inh	BSA probe FL	TCR-CD3 inh conf
O=C1CNC(=S)N1CCc1ccc(O)c(O)c1	-2.4	9.2	31.0*	-2.9	60.5*	6.8	-11.8	26.7*
CCCn1c(=O)c2ccccc2n2c(SCC(N)=O)nnc12	-13.8	-1.2	0.6	-4.2	0.3	-1.9	x	x
O=C1COc2ccc(C(=O)COC(=O)/C=C/c3ccc(Br)o3)cc2N1	28.0	1.1	22.3*	2.1	26.9	-1.4	-1.6	21.1*
O=C(NNC(=O)C1CCN(S(=O)(=O)c2ccc(Cl)cc2)CC1)c1ccccc1O	-4.9	4.4	34.0*	-0.3	12.1	-7.0	-3.0	31.2*
Cc1nn(CC(=O)NC2CCS(=O)(=O)C2)c(C)c1[N+](=O)[O-] (stereo not given)	-6.0	5.8	26.8*	-1.3	x	7.5	2.5	-1.0
O=C(NCC(=O)N(CC1CCCO1)C(C(=O)NC1CCCCC1)c1ccccc1)c1cccs1 (stereo not given)	-9.5	5.5	28.6*	-0.8	4.2	5.5	4.0	2.3
O=C(c1cccc(Cl)c1)N1CCCc2ccccc21	5.4	-3.4	28.5*	0.7	0.5	-3.4	28.0*	16.4
Cc1cc(C)c(-c2cc(NC(=O)COC(=O)c3ccc(NC(=O)CC#N)cc3)n(-c3ccccc3)n2)cc1C	16.9	-145.2	61.1*	-3.4	-65.7	-7.8	16.1	43.0*
Cc1ccc(C(=O)NNC(=O)c2ccccc2O)cc1S(=O)(=O)N1CCCCC1	-1.8	1.2	24.0*	6.7	7.2	2.8	-3.8	22.9*
O=C(NNC(=O)c1ccccc1O)c1ccc(Cl)c(S(=O)(=O)N2CCc3ccccc32)c1	12.3	-1.1	28.3*	-4.8	-18.2	-0.9	-6.3	16.5
OCCNc1ncnc2c1c(-c1ccccc1)c(-c1ccccc1)n2Cc1ccco1	2.1	4.5	-1.1	-3.6	-3.9	-6.3	x	x
CC12CCC(=O)N1C(C(=O)OCC(=O)Nc1sccc1C#N)CS2 (stereo not given)	-4.1	4.2	10.7	-0.7	14.9	12.5	x	x
CCOC(=O)C1=C(CC)OC(N)=C(C#N)C1c1ccc(OC)cc1OC (stereo not given)	-2.2	10.5	1.9	1.1	-1.0	3.1	x	x
CN(Cc1ccco1)C(=O)C(Cc1ccccc1)NS(=O)(=O)c1ccc2c(c1)CCC(=O)N2 (stereo not given)	0.2	0.5	1.5	1.9	8.8	5.4	x	x
COC(=O)c1cnn(-c2ccccc2)c1/C=N/NC(=S)Nc1ccccc1	11.3	-6.7	-12.8	-3.6	6.1	4.2	x	x
O=C(N/N=C/C(Br)=C\c1ccccc1)c1ccco1	11.0	-1.6	169.8*	3.7	0.4	5.5	-0.1	4.0
CCOC(=O)c1c(C)[nH]c(C)c1S(=O)(=O)NCCc1cccs1	-16.2	-1.2	2.4	-5.8	-1.6	-0.3	x	x
COc1cc(/C=N/NC(=O)c2cc(O)cc(O)c2)ccc1OC(=O)c1ccccc1	14.4	-29.3	20.5*	x	x	11.2	-9.8	25.9*
COc1ccc(CCNC(=O)c2c[nH]c3ccccc3c2=O)cc1OC	5.2	0.1	6.9	0.1	2.2	6.0	x	x
CCOc1ccccc1C(=O)Nc1ccc2nc(N3CCN(c4ncccn4)CC3)cc(C)c2c1	25.2	x	x	6.1	0.8	x	x	x
O=C(CSc1nnnn1-c1ccc(F)cc1)c1ccc(O)c(O)c1	x	4.5	5.8	2.5	29.3	-11.5	x	x
Cc1cccc(NC(=O)CSc2nnc(-c3ccccc3)n2N)c1	-6.9	1.3	24.3*	-2.7	-7.2	-4.5	1.9	-0.5
CCOc1ccc(S(=O)(=O)Nc2ccc(C(=O)N(CC)CC(=O)NCc3cccs3)cc2)cc1	x	-2.9	0.0	x	x	-3.1	x	x
Cc1ccc(C(=O)N(Cc2sccc2C)C2CCS(=O)(=O)C2)cc1 (stereo not given)	17.8	-5.6	3.8	-2.0	0.0	7.5	x	x
COc1cccc(NC(=O)Cn2c3ccc(OC)cc3c3nc4n(c(=O)c32)CCS4)c1	2.4	-2.4	-1.2	-2.4	1.4	1.4	x	x

Assay outcomes (PubChem BioAssay)
